ChEMBL document CHEMBL1137092, “Synthesis and evaluation of two 18F-labeled 6-iodo-2-(4'-N,N-dimethylamino)phenylimidazo[1,2-a]pyridine derivatives as prospective radioligands for beta-amyloid in Alzheimer's disease” (J Med Chem, 2004)
“And” between values parts separate entries of the source, which are not always exact repeats. Equal values may be shown once.

How the values were obtained:
Mus musculus [1] = experiment: Maximum activity (i.v.) after in mice, expressed as [(ID%-kg)/g] (Radiolabeled compound); type: ADME, organism-based; settings: in vivo, iv
Procedure, shortened: (§1)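 Male ICR mice (2–3 months, 20–30 g) under 1% isoflurane, body temperature held at 36–37 °C. No-carrier-added 18F ligand (400–450 μCi) in 0.9% saline with 0.1% Tween given via tail-vein catheter. Dynamic small-animal PET for 1–2 h. Brain and skull time-activity curves were averaged over four mice and fitted to a double-exponential model; bone uptake was fitted linearly or exponentially.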

Mus musculus [2] = experiment: Compound was evaluated for rate of bone uptake after administration of radiolabeled in mice (Radiolabeled compound); type: ADME, organism-based, Bone element; settings: in vivo; procedure, shortened: as §1
Mus musculus [3] = species: Mus musculus; experiment: Residual activity in mice at 120 minutes, expressed as [(ID%-kg)/g] (Radiolabeled compound); type: ADME, organism-based; settings: in vivo, 2 h; procedure, shortened: as §1
Mus musculus [4] = species: Mus musculus; experiment: Time at maximum activity in mice (Radiolabeled compound); type: ADME, organism-based; settings: in vivo; procedure, shortened: as §1
Mus musculus [5] = species: Mus musculus; experiment: Compound was evaluated for washout rate in mice after radiolabeled ligand injected; type: ADME, organism-based; settings: in vivo; procedure, shortened: as §1
[6] = Compound was evaluated for distribution coefficient (logD) measured at pH7.4; type: physicochemical; settings: octanol/water, pH 7.4
Procedure, shortened: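 Shake-flask partition: ligand (3–5 mg) in 0.1 M sodium phosphate pH 7.4 (6.0 mL) with n-octanol (1.0 mL). Vortexed 1 min, shaken 1 min, filtered, left 10 min at RT, centrifuged 5000g for 10 min. Value is the ratio of organic-phase to aqueous-phase concentration.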

[7] = Compound (i.v.) was evaluated for uptake rate constants in cerebellum of rhesus monkeys (Radiolabeled compound); type: ADME, tissue-based; settings: cercopithecidae, iv
Procedure, shortened: (§2)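 Rhesus monkey with urinary catheter; ECG, temperature, heart and respiration rates monitored. A 32 min 68Ge transmission scan was taken for attenuation correction. 18F ligand (2.9 mCi) given iv. Dynamic 3D head PET ran 120 min (33 frames, 30 s–5 min). Regional uptake and elimination rate constants were fitted from time-activity curves.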

Mus musculus [8] = experiment: Compound was evaluated for uptake rate constants in vivo in whole blood of normal mice; NA = not active (Radiolabeled compound); type: ADME, organism-based
Procedure, shortened: (§3)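 Normal mice given 18F ligand iv during PET. Serial blood samples (10–35 μL) were taken and analysed by reverse-phase HPLC for parent, lipophilic and polar radioactive components. Parent, lipophilic and total curves were fitted to single-exponential decay; the polar metabolite curve was fitted double-exponentially to give rate constants.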

Mus musculus [9] = experiment: Compound was evaluated for elimination rate constants in vivo in whole blood of normal mice (Radiolabeled compound); type: ADME, organism-based; procedure, shortened: as §3
Mus musculus [10] = species: Mus musculus; experiment: Compound was evaluated for washout rate in mice (Radiolabeled compound); type: ADME, organism-based; settings: in vivo; procedure, shortened: as §1
Mus musculus [11] = experiment: Compound (i.v.) was tested for maximum activity in mice (Radiolabeled compound); type: ADME, organism-based; settings: in vivo, iv; procedure, shortened: as §1
Mus musculus [12] = species: Mus musculus; experiment: Compound was evaluated for rate of bone uptake in mice (Radiolabeled compound); type: ADME, organism-based, Bone element; settings: in vivo; procedure, shortened: as §1
[13] = Compound (i.v.) was evaluated for elimination rate constants in striatum of rhesus monkey (Radiolabeled compound); type: ADME, tissue-based; settings: cercopithecidae, iv; procedure, shortened: as §2
[14] = Compound (i.v.) was evaluated for elimination rate constants in brainstem of rhesus monkeys (Radiolabeled compound); type: ADME, tissue-based, Brain; settings: cercopithecidae, iv, read-out: Activity (converted); procedure, shortened: as §2
[15] = Compound (i.v.) was evaluated for elimination rate constants in frontal cortex of rhesus monkey (Radiolabeled compound); type: ADME, tissue-based; settings: cercopithecidae, iv, read-out: Activity (converted); procedure, shortened: as §2
[16] = Compound (i.v.) was evaluated for elimination rate constants in cerebellum of rhesus monkeys (Radiolabeled compound); type: ADME, tissue-based; settings: cercopithecidae, iv; procedure, shortened: as §2
[17] = Compound (i.v.) was evaluated for uptake rate constants in brainstem of rhesus monkeys (Radiolabeled compound); type: ADME, tissue-based, Brain; settings: cercopithecidae, iv; procedure, shortened: as §2
[18] = Compound (i.v.) was evaluated for uptake rate constants in striatum of rhesus monkeys (Radiolabeled compound); type: ADME, tissue-based; settings: cercopithecidae, iv; procedure, shortened: as §2
[19] = Compound (i.v.) was evaluated for uptake rate constants in jaw bone of rhesus monkey (Radiolabeled compound); type: ADME, tissue-based, Bone element; settings: cercopithecidae, iv; procedure, shortened: as §2
[20] = Compound (i.v.) was evaluated for uptake rate constants in frontal cortex of rhesus monkey (Radiolabeled compound); type: ADME, tissue-based; settings: cercopithecidae, iv; procedure, shortened: as §2
Mus musculus [21] = experiment: Compound was evaluated for uptake rate constants in vivo in whole blood of normal mice (Radiolabeled compound); type: ADME, organism-based; procedure, shortened: as §3
[22] = Compound (i.v.) was evaluated for elimination rate constants in jaw bone of rhesus monkeys; NA = not active (Radiolabeled compound); type: ADME, tissue-based, Bone element; settings: cercopithecidae, iv; procedure, shortened: as §2
Mus musculus [23] = species: Mus musculus; experiment: Maximum activity in mice, expressed as [(ID%-kg)/g] (Radiolabeled compound); type: ADME, organism-based; settings: in vivo; procedure, shortened: as §1
Mus musculus [24] = species: Mus musculus; experiment: Compound was evaluated for rate of bone uptake in mice; NA - not active (Radiolabeled compound); type: ADME, organism-based, Bone element; settings: in vivo

CN(CCCF)c1ccc(-c2cn3cc(I)ccc3n2)cc1
Activity (Mus musculus [1]): 0.157 | Activity (Mus musculus [2]): 0.00728 min⁻¹ | Activity (Mus musculus [3]): 0.0479 | Activity (Mus musculus [4]): 1.83 min | Activity (Mus musculus [5]): 0.127 min⁻¹ | logD [6]: 4.6

CN(CCF)c1ccc(-c2cn3cc(I)ccc3n2)cc1
Activity (Mus musculus [1]): 0.161 | Activity [7]: 1.09 min⁻¹ | Activity (Mus musculus [8]): Not Active | Activity (Mus musculus [9]): 1.14 min⁻¹ and 0.722 min⁻¹ and 0.801 min⁻¹ | Activity (Mus musculus [10]): 0.334 min⁻¹ | Activity (Mus musculus [11]): 0.5 min | Activity (Mus musculus [3]): 0.111 | Activity (Mus musculus [12]): 0.0016 min⁻¹ | Activity [13]: 0.0859 min⁻¹ | k el [14]: 0.000813 s⁻¹ | k el [15]: 0.00101 s⁻¹ | Activity [16]: 0.0854 min⁻¹ | Activity [17]: 1 min⁻¹ | logD [6]: 4.41 | Activity [18]: 0.972 min⁻¹ | Activity [19]: 0.373 min⁻¹ | Activity [20]: 0.859 min⁻¹ | Activity (Mus musculus [21]): 0.576 min⁻¹ | Activity [22]: Not Active

CN(C)c1ccc(-c2cn3cc([125I])ccc3n2)cc1
Activity (Mus musculus [23]): 0.216 | Activity (Mus musculus [10]): 0.122 min⁻¹ | Activity (Mus musculus [24]): Not Active | Activity (Mus musculus [3]): 0.0108 | Activity (Mus musculus [4]): 2 min | logD [6]: 3.58
